Only some compounds are listed: those with a hit (about 4.8% of all), similar ones and a draw of the others.
APP transl inh = inhibitors of APP translation via 5'UTR reporter, primary screen, APP 5'UTR luciferase, SH-SY5Y cells. SH-SY5Y APP 5'UTR-luciferase reporter, luminescence. inhibition, % at 2 µM. 190,000 tested, 0.82% active;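 active means inhibition above a set limit, derived from the sample mean plus 3 SD, cut at about 45% in these data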
FLuc stim CS = FLuc activators, initial screening, artefact control for FLuc-dependent activation tests, biochemical, ATPlite luminescence | Luciferin 4-monooxygenase (Photinus pyralis), P08659 | ATPlite luciferase biochemical, 10 min; 0 = ATP-free wells, 1 = DMSO control | activation factor at 10 µM | 200,000 tested, under 10 active | AID 1027, 2008;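 active means luciferase activation factor, scaled between plate controls, of at least 2 with compound at 10 µM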
Target sequence (P08659 whole entry, looked up): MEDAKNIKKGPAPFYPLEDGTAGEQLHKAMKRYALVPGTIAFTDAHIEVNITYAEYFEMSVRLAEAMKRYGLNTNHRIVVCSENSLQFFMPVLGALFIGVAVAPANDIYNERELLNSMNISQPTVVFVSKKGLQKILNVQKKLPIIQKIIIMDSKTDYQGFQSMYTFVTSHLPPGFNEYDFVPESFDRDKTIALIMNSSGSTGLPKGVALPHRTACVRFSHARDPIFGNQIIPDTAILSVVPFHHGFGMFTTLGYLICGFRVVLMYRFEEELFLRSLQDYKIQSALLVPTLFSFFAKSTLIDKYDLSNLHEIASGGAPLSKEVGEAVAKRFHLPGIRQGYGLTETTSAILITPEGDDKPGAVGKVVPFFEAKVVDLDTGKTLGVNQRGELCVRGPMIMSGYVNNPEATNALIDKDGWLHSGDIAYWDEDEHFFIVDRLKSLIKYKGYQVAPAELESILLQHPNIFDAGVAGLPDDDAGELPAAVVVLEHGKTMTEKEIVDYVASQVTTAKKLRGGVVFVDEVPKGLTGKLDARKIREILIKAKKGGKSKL
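Assay system: Luciferase/luciferin detection reagent, cell-free biochemical luciferase assay / Read-out: luciferase activation / Benchmarks: No-ATP low control, compound-free enzyme-plus-ATP high control / Medium: PBS buffer for ATP / Detection: luminescence measurement of luciferase light output / Schedule: 10 min at ambient temperature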
FLuc inhib CS = firefly luciferase enzyme inhibitors, primary screen, artefact control for luciferase-based inhibitor screens, biochemical, luminescence, ATPLite | 10 min | 200,000 tested, 1.5% active | AID 1006, 2008 | inhibition, % at 10 µM;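 active means inhibition above about 50% when tested at 10 µM, limit read from the data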
NF-kB neuron act = activators of NF-kB expression in neurons, primary screen, cell-based, HTS. human neuronal cells, NF-kB reporter expression; hits give high values. fold change at 12.5 µM. 190,000 tested, 1.6% active. AID 1239, 2008; in the data active means fold change above about 3.3
STAT1 act = STAT1 signaling activators, primary screen, cell-based, HTS, luciferase reporter; NIH 3T3 STAT1-luciferase reporter, IFN-gamma, luminescence; 100% = IFN-gamma alone, no compound; activation (% of control), % at 5.5 µM; 200,000 tested, 2.6% active;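 active means activation above the screen-wide mean activation plus 3 SD, cut at about 130% in these data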;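 further: raw ratio to IFN-gamma control signal so 100% means no change and 0% no light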
APP 5'UTR act = activators of APP 5'UTR luciferase reporter, primary screen, SH-SY5Y cells | SH-SY5Y APP 5'UTR luciferase reporter, luminescence; zero percent = DMSO vehicle wells | activation, % at 2 µM | 190,000 tested, 1% active;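 active means activation above a set limit, based on mean plus 3 SD of controls, cut at about 140% in these data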
* hit, by the source's call; . = no result given.

SMILES	APP transl inh	FLuc stim CS	FLuc inhib CS	NF-kB neuron act	STAT1 act	APP 5'UTR act
CCOC(=O)c1ccc2nc(C)c(CCC(C)=O)c(Cl)c2c1	-53	1	-1	1.7	129*	53
COCC(=O)Nc1ccc(OCc2ccccc2)cc1	-22	0.8	17	1.7	131*	22
COc1ccc(CC(=O)NNC(=O)CSc2nc(C)c(C)c(=O)[nH]2)cc1	-5	1	-5	1.1	105	5
CCOC(=O)c1ccccc1NC(=O)c1n[nH]c(=O)c2ccccc12	0	1	-2	3.7*	85	0
c1ccc(OCc2nc(-c3ccccc3)no2)cc1	-34	0.9	7	2.8	142*	34
O=C(NCCc1ccccc1)c1cccnc1	-9	1	2	1.9	125	9
O=C(O)COc1ccccc1/C=N/NC(=O)c1cccc(S(=O)(=O)N2CCOCC2)c1	0	0.9	6	1	99	0
CC1(C)Cc2ccccc2C2=NNC(=O)C2=N1	1	1	1	0.4	139*	-1
Cc1cc(NC(=O)CSc2nc3c(cc2C#N)CCCC3)no1	-207	1.1	-6	2.4	138*	207*
Cc1ccsc1-c1nc(CSCC(=O)NCc2ccc3c(c2)OCO3)c(C)o1	-7	1	0	1.1	105	7
COc1cccc(NC(=O)CSc2nc3c(oc4ccccc43)c(=O)[nH]2)c1	6	0.4	60*	1.1	103	-5
CCCCCn1c(N)c(C#N)c2nc3ccccc3nc21	0	1.1	-7	0.59	106	0
COc1cc(SC)ccc1C(=O)Nc1nccs1	-190	0.1	92*	1	70	190*
CC(CN1CCCC1)C(=O)NN (configuration not stated)	8	1	-4	1.1	112	-8
OCC(O)/C=N/Nc1nc2ccccc2s1 (configuration not stated)	-17	1	-2	1.2	115	17
C=CCNC(=O)CSc1n[nH]c(-c2cc(Cl)ccc2OC)n1	3	1.1	-6	0.97	103	-3
CCOc1ccc2nc(NS(=O)(=O)Cc3ccccc3)sc2c1	16	1	3	2.4	107	-16
CC1=Nc2ccccc2/C1=C\c1sc(Nc2ccc(C)cc2)nc1O	96*	1.1	-5	3	104	-96
CCN1CCCC1CN(Cc1cc2ccc(C)cc2[nH]c1=O)C(=S)Nc1cccc(OC)c1 (configuration not stated)	-10	1.1	-6	0.6	107	10
O=C(O)c1ccc(Cl)cc1NC(=O)C1CCCO1 (configuration not stated)	12	1	-4	0.93	100	-12
CCOc1ccc(-c2cc(C(=O)N3CCN(c4ccccn4)CC3)c3ccccc3n2)cc1	-36	0.1	90*	1.3	116	36
O=C(COc1ccccc1)N1CCc2ccccc21	-78	0.6	40	2.4	134*	78
Cc1ccc(NC(=O)CN2C(=O)C3C4C=CC(C4)C3C2=O)cc1S(=O)(=O)N(C)C (configuration not stated)	55*	1.1	-8	1.1	100	-55
C=C(C)CNC(=O)CCc1nnc(Cc2cccc(C(F)(F)F)c2)o1	-57	1.1	-7	2.7	140*	57
Cc1c(C(=O)Nc2ccccn2)oc2ccccc12	-153	0.6	45	4.5*	124	153*
SMILES	APP transl inh	FLuc stim CS	FLuc inhib CS	NF-kB neuron act	STAT1 act	APP 5'UTR act
CCOC(=O)c1c(NC(=O)Cn2nnc(-c3ccc(Cl)cc3)n2)sc(CC)c1C	-13	1.1	-6	1.1	102	13
Cc1c(N/N=C(\C#N)C(=O)c2ccc(Cl)cc2)c(=O)n(-c2ccccc2)n1C	73*	1	-3	0.89	99	-73
CCC1CCCCN1C(=O)c1cc(-c2ccc(Cl)c(Cl)c2)on1 (configuration not stated)	-40	1	1	1.1	122	40
Cc1c(-c2ccccc2)n[nH]c1C(=O)NN	-32	1.1	-6	1.7	101	32
CC(C)(C)c1ccc(C(=O)Nc2ccccc2Cl)cc1	-201	0.4	59*	4.8*	115	201*
O=C(NC1CCCC1)c1n[nH]c2ccccc12	-69	0.8	18	1.3	138*	69
CCc1nnc(NC(=O)CCC(=O)Nc2ccccc2)s1	8	1.1	-6	1	103	-8
O=C1/C(=C\c2cccnc2)Sc2ccccc21	-14	0.4	60*	0.95	91	14
Cc1noc(C)c1COc1ccc(CC(=O)NCc2ccccc2)cc1	86*	1.1	-6	1.6	106	-86
CNC(=O)c1ccc(CNC(=O)OCc2ccccc2)cc1	-17	1.1	-10	1.4	103	17
Cc1ccc(CSc2nc3ccncc3n2CC(=O)Nc2cc(C)cc(C)c2)cc1	-49	0.5	50*	1.3	98	49
Oc1oc(-c2ccccc2)nc1/C=N/c1ccccn1	-73	0.6	40	1.9	129*	73
O=C(Nc1cccc(-c2csc(-c3ccccc3)n2)c1)c1cccs1	-5	1	4	1.1	116	5
Cn1cccc1C1Nc2ccccc2NC2=C1C(=O)CC(C)(C)C2 (configuration not stated)	-139	1	-5	0.83	102	139*
Cc1ccc(C(=O)OC2OC(=O)C(Cl)=C2N2CCOCC2)cc1 (configuration not stated)	13	1	-4	1.4	90	-13
CCc1ccc(Nc2cnn(C34CC5CC(CC(CC(=O)O)(C5)C3)C4)c(=O)c2Cl)cc1	57*	1	0	1.5	107	-57
CCN(CC)c1ccc(NC2=C(Cl)C(=O)c3ccccc3C2=O)cc1	96*	0.9	14	1.2	126	-95
Cc1cc(C=C2C(=O)CCCC2=O)c(C)n1-c1ccccc1	-7	0.8	15	0.87	97	7
O=C(O/N=C1\CCCc2ccccc21)c1cccc(Cl)c1	9	0.5	50	1.2	104	-9
O=C(COc1ccc2ccccc2c1)Nc1nccs1	-190	0.2	84*	6.5*	84	190*
COc1cc(/C=N/NC(=S)Nc2cccc(C(=O)O)c2)ccc1O	12	0.7	25	1.2	36	-12
CC(C)Oc1ccc(C(=O)NC2CCCCC2)cc1	.	0.8	23	2.7	128	.
CCN=C1S/C(=C\c2sccc2C)C(=O)N1CC	-41	1	4	1.6	130*	41

High-throughput results: PubChem BioAssay, several laboratories
